From PubChem BioAssay
This excerpt belongs to a sample that is enriched for hits.
UPR CHOP act: apoptotic UPR (CHOP) activation; activation, % at 10 µM; AID 449763; actives 0.34% (n = 330,000); CHO-CHOP luciferase reporter, luminescence; percent of tunicamycin response over DMSO baseline;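 active means at 10 µM dose, activation of 40% or more, normalized to positive control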
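System: CHO CHOP reporter cells. Amount: 500 cells per well. Buffer or medium: F12 medium, 10% FBS. Compound dosing: one dose, 10 µM in 0.5% DMSO. Incubation: 6 h compound exposure at 37 °C after overnight seeding. Technique: Steady-Glo luciferase luminescence. Benchmarks: tunicamycin and DMSO controls.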
XBP1 UPR activ: activators of adaptive arm of unfolded protein response (XBP1). CHO-XBP1 luciferase reporter, IRE1-XBP1 UPR activation, luminescence; percent of tunicamycin response, DMSO as zero. activation, % at 20 µM. actives 0.33% (n = 330,000);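 active means versus positive control, 20 µM dose yields 30% or more activation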
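Assay system: IRE1-XBP1 luciferase reporter CHO line. Input: 1000 cells/well. Buffer or medium: F12 with 10% serum. Doses: 20 µM, 1% DMSO. Times: overnight seeding at 37 °C, 6 h compound treatment at 37 °C. Technique: Steady-Glo luciferase glow luminescence, 10 min after reagent addition.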
PvdQ acylase: P. aeruginosa PvdQ acylase inhibition; purified PvdQ acylase, fluorescence plate reader; inhibition, % at 10 µM; actives 0.063% (n = 340,000); in the data active means inhibition above about 30%, passing the limit was not always enough
CHOP inhibitor: CHOP inhibition in unfolded protein response. actives 3.8% (n = 220,000). inhibition, % at 10 µM. AID 2732. CHO-K1 CHOP-promoter luciferase, tunicamycin-induced, 15-18 h;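 active means compounds that reduced the stress-induced luciferase reporter signal by more than about 70% of percent inhibition, limit read from the data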
Each line names hits and unclear results; the compound was inactive in the other large screens.

O=C(Cn1nnc(-c2ccccc2)n1)NCc1ccco1	none
Cc1ccc2c(c1)c(C)c(C)n2CC(O)Cn1nnc2ccccc21 (stereo not given)	CHOP inhibitor 83.7
COC(=O)c1c(NC(NC(=O)CC(C)C)C(Cl)(Cl)Cl)sc2c1CCC2 (stereo not given)	CHOP inhibitor 91
CNC(=O)/C(C#N)=C/c1ccc(OCCOc2ccccc2)cc1	none (no result: CHOP inhibitor)
O=C(NCc1ccco1)c1cc2cc3ccc(Cl)cc3nc2o1	CHOP inhibitor 80.2
Cc1noc(/C=C/N(C)C)c1S(=O)(=O)N1CCC(C(=O)NC(C)(C)C)CC1	none (no result: CHOP inhibitor)
Nc1cccnc1Sc1cc(Cl)c(Cl)cc1Cl	none
CCOC(=O)c1cc(-c2ccccc2)n(CC(=O)Nc2ccc(OC)c(OC)c2)c1C	CHOP inhibitor 100
Cc1cccc(C)c1OC(=O)CSc1nnc(-c2ccccc2O)o1	CHOP inhibitor 92
COC(=O)c1noc(-c2ccc(OC)cc2)n1	PvdQ acylase 70.9
CC1CC(C)(C)NC(=S)N1CCCC(=O)Nc1ccc2c(c1)OCCO2 (stereo not given)	none
COc1cc(CNC2CCCC2)cc(Cl)c1OCc1ccccc1Cl	CHOP inhibitor 73.7
Cc1ccc2nc(NC(=O)C3CCCN(S(=O)(=O)c4cccc5nonc45)C3)sc2c1 (stereo not given)	none (no result: PvdQ acylase)
Cc1cccc(S(=O)(=O)Nc2ccc(-c3nc4ccc(C)cc4s3)cc2)c1	none
O=C(Nc1ncc(Cc2cccc(Cl)c2)s1)c1ccc([N+](=O)[O-])cc1	CHOP inhibitor 76
O=C(COc1cc2oc(=O)c3c(c2cc1Cl)CCC3)N1C[C@H]2C[C@@H](C1)c1cccc(=O)n1C2	none (no result: CHOP inhibitor)
CC12CCC(C/C1=N\N=C1\NC(=O)/C(=C\c3ccc(Cl)cc3)S1)C2(C)C (stereo not given)	CHOP inhibitor 93.0
CCOc1cc2c(cc1C(C)(C)C)NC(=O)CS2	CHOP inhibitor 85
Cc1ccc2nc(-c3ccc(NC(=O)CCS(=O)(=O)c4ccccc4)cc3)sc2c1	CHOP inhibitor 81.5
Cn1nnnc1N=N/C(=N/Nc1ccccc1)c1ccccc1	CHOP inhibitor 70
Cc1ccc(N2CCN(CC(O)COc3cccc4ccccc34)CC2)cc1 (stereo not given)	CHOP inhibitor 86
CS(=O)(=O)c1cc([N+](=O)[O-])c(Sc2nc3ccccc3[nH]2)c([N+](=O)[O-])c1	CHOP inhibitor 79.9
CC(C)On1c(SC(C)C)nc2ccccc2c1=O	CHOP inhibitor 73.2
CCCCSc1nc(CCC)cc(=O)[nH]1	none
Cc1ccc(S(=O)(=O)Nc2ccc(-c3nc4ccc(C)cc4s3)cc2)cc1	CHOP inhibitor 87.1
Cc1cccc(Nc2ncnc(N)c2[N+](=O)[O-])n1	none
CCCCOc1ccc(N=Cc2ccc[nH]2)cc1	none (no result: CHOP inhibitor)
COc1ccc(N(Cc2cc(=O)[nH]c3ccccc23)C(C)=O)cc1	none (no result: CHOP inhibitor)
Cc1ccc(-c2nnc3n2N=C(c2ccc(Br)cc2)CS3)cc1	CHOP inhibitor 89.4
O=C(NCc1ccccn1)C(=O)Nc1cc2c3c(c1)CC(=O)N3CCC2	none (no result: CHOP inhibitor)
Cc1ccc(Cn2cccc2/C=C2/C(=N)N3C=CSC3=NC2=O)cc1	CHOP inhibitor 94
COc1cccc(CCC2C(=O)CCCC2=O)c1	none (no result: UPR CHOP act, XBP1 UPR activ, CHOP inhibitor)
COc1cccc(/C=N/Nc2ncnc3scc(-c4ccccc4)c23)c1OC	CHOP inhibitor 71
CC(=O)N1N=C(c2ccc(C)cc2)OC1c1ccc(C(C)C)cc1 (stereo not given)	none
CN1C=CC(=O)[C@@H](OC(=O)Nc2ccc(Br)cc2)[C@H]1c1ccccc1Br	none (no result: UPR CHOP act, XBP1 UPR activ, CHOP inhibitor)
CCCCCC(=O)N/N=C(\C)c1ccc(N2CCCCC2)cc1	CHOP inhibitor 76.1
Cc1cc(-c2nnc(SCC(=O)Nc3ccccc3C(F)(F)F)o2)c(C)n1-c1ccccc1	none
COn1c(SC(C)C)nc2ccccc2c1=O	none
O=C(COC(=O)/C=C/c1cccc(Br)c1)NC1CCCCCC1	PvdQ acylase 42.1 (no result: CHOP inhibitor)
CC(C)CN(C(=O)C1CCC1)c1c(N)n(Cc2ccccc2)c(=O)[nH]c1=O	none (no result: CHOP inhibitor)
COc1ccc(/C=N/Nc2cc(N3CCCC3)nc(N3CCCC3)n2)cc1	none
NC(=O)C1(N2CCCCC2)CCN(CC(=O)Nc2cc(Cl)ccc2Cl)CC1	CHOP inhibitor 76
CC1=CC2=NC(=O)/C(=C\c3ccc(-c4ccc(Cl)cc4)o3)C(=N)N2O1	CHOP inhibitor 93.0 (no result: UPR CHOP act, XBP1 UPR activ, PvdQ acylase)
CCOc1ccccc1NC(=O)C(=O)/C=C(\O)c1cc(OC)ccc1OC	CHOP inhibitor 95.3
COC(=O)c1c(NC(=O)C2CC2)sc2c1CCCC2	CHOP inhibitor 77
COc1ccc(OCCn2nnc(-c3ccc(Cl)cc3)n2)cc1	none
Cn1cccc1C(=O)OCc1cc(Cl)cc2c1OCOC2	CHOP inhibitor 73
O=C(NCC(=O)N1CCN(S(=O)(=O)/C=C/c2ccccc2)CC1)c1ccc(Cl)cc1	none
COc1ccc(C)cc1N=Nc1ccc(O)c2ncccc12	CHOP inhibitor 104.1 (no result: UPR CHOP act, XBP1 UPR activ)
Cc1cc(C)c(C#N)c(N2CCN(CCOc3ccc(Cl)cc3)CC2)n1	CHOP inhibitor 75
Cc1ccc(C)c(NC(=O)c2ccc3ccccc3n2)c1	CHOP inhibitor 80.1
O=C(c1ccc(CSc2nc3ccncc3[nH]2)cc1)N1CCN(c2cccc(Cl)c2)CC1	CHOP inhibitor 83
CCOC(=O)CSc1nnc(-c2ccccc2)o1	none
Cc1nn(C(C)(C)C)c(OC(=O)c2cccs2)c1Sc1ccccc1	CHOP inhibitor 81
COc1cccc(/C=N/Nc2nnc3c(n2)[nH]c2ccccc23)c1OC	none
C1CCC(C(CC2CCCCN2)C2CCCCC2)CC1 (stereo not given)	CHOP inhibitor 99.2
NNc1nc2c(F)cccc2s1	none
CN(CC(=O)Nc1ccc(F)cc1)C(=O)COc1ccccc1Cc1ccccc1	none (no result: CHOP inhibitor)
Cc1cc(C(=O)Nc2nc(-c3ccccn3)cs2)ccc1[N+](=O)[O-]	none
FCCCOc1ccc(-c2nccc(-c3ccc(Cl)cc3)n2)cc1	CHOP inhibitor 77.7
COc1ccc(NC(=O)N(CCN2CCCC2)Cc2cc3cc(OC)c(OC)cc3[nH]c2=O)cc1	CHOP inhibitor 78
CC(C)Sc1nnc(CNC(=O)C23CC4CC(CC(C4)C2)C3)n1Cc1ccccc1	none
O=C(Nc1ccc2c(c1)OCO2)c1ccccn1	none (no result: CHOP inhibitor)
O=C(NC1CCCC1)C(c1ccc(F)cc1)N(Cc1ccccc1Cl)C(=O)CCl (stereo not given)	CHOP inhibitor 108
CCOC(=O)c1nnn(-c2nonc2N)c1CN(C)Cc1ccccc1	CHOP inhibitor 81.3
CCc1nc2ccc(C(=O)N3CCN(c4ccc(Cl)cc4)CC3)cc2nc1CC	none (no result: CHOP inhibitor)
